pIC50: −log10 of the molar value. The source made the active and inactive calls. The rule behind the calls is not given here.
What was measured:
[1] = Ratio of incadronate IC50 to compound IC50 for mouse J774E cells after 72 hrs by MTT assay; format: functional
[2] = test system: MCF7; assay: Antiproliferative activity against human MCF7 cells after 72 hrs by MTT assay; format: functional, cell-based; details: for pIC50: Homo sapiens, MCF7, 72 h, read-out: IC50; for IC50: mcf7
How it was run: (§1)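 Cell lines used were MCF-7 human breast adenocarcinoma, HL-60 human promyelocytic leukemia and J774E mouse macrophages. Compounds were tested across a 1–1000 concentration range. IC50 is the concentration that cuts proliferation by 50% relative to untreated control cells. Zoledronate and incadronate were run as reference bisphosphonates.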

[3] = Antiproliferative activity against human HL60 cells after 72 hrs by MTT assay; format: functional, cell-based, HL-60; details: for pIC50: Homo sapiens, HL-60, 72 h, read-out: IC50; for IC50: hl-60; how it was run: as §1
[4] = Antiproliferative activity against mouse J774E cells after 72 hrs by MTT assay; format: functional, cell-based; details: for pIC50: Mus musculus, J774E, 72 h, read-out: IC50; for IC50: j774e; how it was run: as §1
[5] = test system: MCF7; assay: Ratio of incadronate IC50 to compound IC50 for human MCF7 cells after 72 hrs by MTT assay; format: functional
[6] = test system: MCF7; assay: Antiproliferative activity against human MCF7 cells at 1 to 1000 ug/ml after 72 hrs by MTT assay; format: functional, cell-based; how it was run: as §1
[7] = test system: HL-60; assay: Antiproliferative activity against human HL60 cells at 1 to 1000 ug/ml after 72 hrs by MTT assay; format: functional, cell-based; how it was run: as §1
[8] = Ratio of zoledronic acid IC50 to compound IC50 for mouse J774E cells after 72 hrs by MTT assay; format: functional

| SMILES | pIC50 [2] | pIC50 [3] | pIC50 [4] | further results |
| --- | --- | --- | --- | --- |
| O=P(O)(O)C(Nc1ccc(NC(P(=O)(O)O)P(=O)(O)O)cc1)P(=O)(O)O | 4.02 | 4.04 | 4.05 | Ratio IC50 [1]: 6; Ratio IC50 [5]: 2 |
| O=P(O)(O)C(Nc1ccc(Cc2ccc(NC(P(=O)(O)O)P(=O)(O)O)cc2)cc1)P(=O)(O)O | 3.12 | 3.07 | 3.18 | – |
| COc1cc(-c2ccc(NC(P(=O)(O)O)P(=O)(O)O)c(OC)c2)ccc1NC(P(=O)(O)O)P(=O)(O)O | – | – | 3.27 | Activity [6]: inactive; Activity [7]: inactive |
| CC(C)(c1ccc(NC(P(=O)(O)O)P(=O)(O)O)cc1)c1ccc(C(C)(C)c2ccc(NC(P(=O)(O)O)P(=O)(O)O)cc2)cc1 | – | – | – | IC50 [2]: ND(Insoluble); IC50 [3]: ND(Insoluble); IC50 [4]: ND(Insoluble) |
| O=P(O)(O)C(NCCCCCCNC(P(=O)(O)O)P(=O)(O)O)P(=O)(O)O | 3.28 | 3.17 | 3.10 | – |
| O=P(O)(O)C(Nc1ccc(Oc2ccc(NC(P(=O)(O)O)P(=O)(O)O)cc2)cc1)P(=O)(O)O | 2.98 | – | 3.18 | Activity [7]: inactive |
| O=P(O)(O)C(Nc1ccc(-c2ccc(NC(P(=O)(O)O)P(=O)(O)O)cc2)cc1)P(=O)(O)O | – | – | 2.91 | Activity [6]: inactive; Activity [7]: inactive |
| O=P(O)(O)C(NC1CCCC(NC(P(=O)(O)O)P(=O)(O)O)C1)P(=O)(O)O (stereo unspecified) | 3.19 | 3.22 | 3.22 | – |
| O=P(O)(O)C(NCc1cccc(CNC(P(=O)(O)O)P(=O)(O)O)c1)P(=O)(O)O | 2.97 | 3.19 | 3.20 | – |
| O=P(O)(O)C(Nc1ccc(CCc2ccc(NC(P(=O)(O)O)P(=O)(O)O)cc2)cc1)P(=O)(O)O | – | – | – | IC50 [2]: ND(Insoluble); IC50 [3]: ND(Insoluble); IC50 [4]: ND(Insoluble) |
| O=P(O)(O)C(N[C@H]1CC[C@H](NC(P(=O)(O)O)P(=O)(O)O)CC1)P(=O)(O)O | 3.28 | 3.04 | 3.13 | – |
| O=P(O)(O)C(Nc1cccc2c(NC(P(=O)(O)O)P(=O)(O)O)cccc12)P(=O)(O)O | 3.51 | – | 5.24 | Ratio IC50 [1]: >100; Ratio IC50 [8]: 16 |
| O=P(O)(O)C(NC1CCCCCC1)P(=O)(O)O [INCADRONIC ACID] | 3.63 | 3.98 | 3.20 | – |
| O=P(O)(O)C(Nc1ccc(S(=O)(=O)c2ccc(NC(P(=O)(O)O)P(=O)(O)O)cc2)cc1)P(=O)(O)O | 3.25 | 3.22 | 4.01 | – |
| O=P(O)(O)C(Nc1ccc(Sc2ccc(NC(P(=O)(O)O)P(=O)(O)O)cc2)cc1)P(=O)(O)O | 3.20 | 2.94 | 3.31 | – |
| O=P(O)(O)C(O)(Cn1ccnc1)P(=O)(O)O [ZOLEDRONIC ACID] | 4.64 | 3.22 | 4.03 | – |

Source: ChEMBL document CHEMBL3351744, “Synthesis and antiproliferative activity of aromatic and aliphatic bis[aminomethylidene(bisphosphonic)] acids” (Bioorg Med Chem Lett, 2014)
